Screens (PubChem)
Most compounds without a hit are left out; they make up all but 3.5% or so of the library.
RGS4 inh = RGS4 inhibitors, primary screen, cell-based, HEK293 M3R inducible RGS4, calcium flux. Fluo-4 calcium flux; active compounds read high; triggered by carbachol at its EC20. Regulator of G-protein signaling 4 (Homo sapiens), P49798. B-score at 10 µM. actives 0.45% (n = 310,000);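 active means B-score, a plate-corrected calcium signal, over three deviations above library mean, with baseline fluorescence within five deviations of library mean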;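 further: RGS4 expression induced by doxycycline in cells with stable M3 receptor; B-score is computed from the integrated fluorescence ratio over baseline after carbachol; higher B-score means a larger calcium signal and so more RGS4 inhibition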
Target sequence (P49798 whole entry, looked up): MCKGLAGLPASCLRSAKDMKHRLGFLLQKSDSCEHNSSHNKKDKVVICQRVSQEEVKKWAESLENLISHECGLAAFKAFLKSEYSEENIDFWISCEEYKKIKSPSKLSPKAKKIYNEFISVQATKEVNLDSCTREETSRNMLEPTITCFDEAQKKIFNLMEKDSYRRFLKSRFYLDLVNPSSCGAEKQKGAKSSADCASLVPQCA
MrgX1 allo act = positive allosteric modulators of MrgX1, primary screen, HEK293 cells, Fluo-4 calcium flux | FDSS; active compounds read high | B-score at 10 µM | actives 0.63% (n = 310,000) | Mas-related G-protein coupled receptor member X1 (Homo sapiens), Q96LB2;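 active means plate-corrected calcium response at least 3 library SD above typical, normal starting fluorescence, not activating the receptor alone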;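 further: compound read alongside a low EC10 to EC30 dose of BAM8-22 agonist; peak minus trough fluorescence over baseline measured at the second addition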
Target sequence (Q96LB2 whole entry, looked up): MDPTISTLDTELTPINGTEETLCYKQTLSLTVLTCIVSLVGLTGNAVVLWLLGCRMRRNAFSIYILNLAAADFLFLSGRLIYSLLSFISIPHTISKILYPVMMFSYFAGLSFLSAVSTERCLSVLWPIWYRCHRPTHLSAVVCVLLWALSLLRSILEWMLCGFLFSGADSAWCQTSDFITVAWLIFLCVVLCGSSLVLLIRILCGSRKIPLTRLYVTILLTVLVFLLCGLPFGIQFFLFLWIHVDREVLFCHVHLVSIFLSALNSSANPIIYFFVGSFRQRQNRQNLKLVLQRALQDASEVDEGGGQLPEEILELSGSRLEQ
RGS4 act = RGS4 potentiators or activators, primary screen, cell-based, HEK293 M3R inducible RGS4, calcium flux; carbachol calcium flux Fluo4; active compounds read low; B-score at 10 µM; actives 0.92% (n = 310,000);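 active means B-score of the integrated calcium signal more than 4 SD below the library mean, with starting fluorescence not abnormally high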;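 further: negative B-score means reduced calcium response which marks RGS4 activation or potentiation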
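test system = HEK293 cells with stable M3R and inducible RGS4 | schedule = recording 10 s baseline at 1 Hz, 100 s post-agonist | technique = Fluo4-AM (2 µM) calcium-flux fluorescence, kinetic read | measure = Agonist-evoked peak-minus-minimum fluorescence over baseline, integrated ratio, B score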
MrgX1 antagonist = antagonists of human MrgX1 receptor, primary screen, HEK293 cells, Fluo-4 calcium flux; AID 588676, 2011; actives 1.3% (n = 310,000); Mas-related G-protein coupled receptor member X1 (Homo sapiens), Q96LB2; B-score at 10 µM; BAM8-22 antagonism; active compounds read low;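 active means calcium-response B-score plate-corrected more than 3 library SD below zero, starting fluorescence within 5 deviations, no agonist response on first addition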;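 further: peak minus trough fluorescence over baseline after final BAM8-22 challenge near maximal dose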
MrgX1 agonist = agonists of human MrgX1 receptor, primary screen, HEK293 cells, Fluo-4 calcium flux. actives 0.44% (n = 310,000). B-score at 10 µM. AID 588627, 2011. Fluo-4 calcium fluorescence, agonist mode; active compounds read high;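 active means calcium response B-score plate-corrected fluorescence ratio at least 3 library SD, with starting fluorescence B-score inside 5 SD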
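Material – MrgX1-expressing HEK293 cells · Input – 15,000 cells seeded per well · Dosing – compound as first of three additions · Times – overnight seeding, then 1 h dark dye loading · Measured by – kinetic Fluo-4 NW fluorescence of intracellular calcium · Read-out – B-scored fluorescence response ratio · Benchmarks – positive and negative control wells on each plate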
Numbers stand for hits; i = inactive; nt = no result shown.

SMILES | RGS4 inh | MrgX1 allo act | RGS4 act | MrgX1 antagonist | MrgX1 agonist
COc1ccc(/C=C2\COc3ccccc3C2=O)cc1OC | i | i | i | i | i
CS(=O)(=O)CCC(C(=O)OCc1ccc(Cl)cc1)N1C(=O)c2ccccc2C1=O (stereo not drawn) | i | i | i | i | i
Cc1ccc(-c2nc3cnccn3c2Nc2ccc3c(c2)OCO3)o1 | i | i | i | i | i
O=C(Nc1ccccc1)Nc1ccccc1NS(=O)(=O)c1cccs1 | i | i | i | i | i
CCn1c(P(C)(=O)O)nc2cc(NC(=O)c3ccccc3Cl)ccc21 | i | i | i | i | i
COc1ccc(CNC(=O)COc2cccnc2[N+](=O)[O-])cc1OC | i | 6.9 | i | i | i
Cc1cc(N/N=C/c2c(O)ccc3ccccc23)nc(-c2ccccc2O)n1 | i | i | -8 | i | i
Cc1cc(C)c[n+](-c2[nH]c(=O)sc2/C=N/NC([S-])=Nc2ccccc2)c1 | i | i | i | -6.7 | i
O=C(Nc1ccc(Br)c(C(F)(F)F)c1)c1ccc(C(F)(F)F)cc1 | i | i | i | -7.2 | i
c1coc(-c2nnc3sc(Cc4cccs4)nn23)c1 | i | i | i | -7.2 | i
CCCCCCCC[n+]1cccc2c3ccccc3ccc21 | i | i | -9.9 | i | i
c1ccc(COc2ccc(OCCN3CCCC3)cc2)cc1 | i | i | i | i | i
CCOC(=O)c1c(-c2ccccc2)oc2ccc(OCC)cc12 | i | i | i | i | i
Cc1cc(C)c(C)c(S(=O)(=O)N2CCN(C(=O)C3CCC3)CC2)c1C | i | i | i | i | i
Cc1ccc(C(=O)N2CCN(c3cnn(C)c(=O)c3Cl)CC2)cc1 | i | i | i | i | i
COC(=O)C(C)Sc1nc2c(c(=O)n(C)c(=O)n2C)n1CCC(C)C (stereo not drawn) | i | i | i | i | i
CCCNC(=O)c1ccc(C)c(NC(=O)C2=C(C)OCCS2)c1 | i | i | i | i | i
N/C(=N\OC(=O)c1ccc(=O)n(Cc2ccccc2)c1)c1ccccn1 | i | i | i | -5.1 | i
CCOc1ccc(/C=C2/SC(=O)NC2=S)cc1 | i | i | i | i | 32
O=[N+]([O-])c1ccc(N/N=C/c2ccccc2O)cc1 | i | i | i | -4.9 | i
COc1ccccc1CN1CCNC(=O)C1CC(=O)NCC1CCOCC1 (stereo not drawn) | i | i | i | i | i
COc1cc(/C=C2/SC(=S)N(CC(=O)O)C2=O)ccc1OC(=O)c1ccco1 | i | i | i | i | i
Cc1ccccc1OC(C)C(=O)NCc1cccnc1 (stereo not drawn) | i | i | i | i | i
CCN(CC)c1ccc(C(=O)OCc2c(C)noc2C)cc1 | i | i | i | i | i
O=c1[nH]cnc2onc(-c3ccc(F)cc3)c12 | i | i | i | i | i
SMILES | RGS4 inh | MrgX1 allo act | RGS4 act | MrgX1 antagonist | MrgX1 agonist
O=C(COc1ccccc1)Nc1ccncc1Cl | i | i | i | i | i
COCC(=O)NNC(=S)Nc1cccc(C)c1C | i | i | i | -5.1 | i
CC(Oc1ccc(Cl)cc1Cl)c1nc(-c2ccc(NC(=O)c3cccnc3)cc2)no1 (stereo not drawn) | i | i | -7.9 | i | i
CCOC(=O)C1C(=O)C=C(c2cccc(NS(C)(=O)=O)c2)CC1c1ccco1 (stereo not drawn) | i | i | i | i | i
C=CCn1c(SCC(=O)c2ccc(Br)cc2)nnc1C(CC(C)C)NC(=O)c1cccs1 (stereo not drawn) | i | i | i | -6.08 | i
Cc1ccc(NNC(=O)c2ccno2)cc1Cl | i | i | i | i | i
COc1ccc(Sc2ccccc2CN(C)C)cc1OC | i | i | i | i | i
CCN1C(=O)c2ccccc2S(=O)(=O)c2ccc(C(=O)NCCOC)cc21 | i | i | i | i | i
CCC1CCCCN1CCCNC(=O)CSc1nc2nc(C)c(Cc3ccccc3Cl)c(C)n2n1 (stereo not drawn) | i | i | -7 | i | i
NC(=O)c1ccsc1NC(=O)c1coc2ccccc2c1=O | i | i | i | i | i
Cc1c(C=O)c2ccccn2c1C(=O)c1ccc(Cl)c([N+](=O)[O-])c1 | i | i | i | -4.6 | i
CC(C)CCN1C(Nc2ccccc2)=NC[C@@H]1CC(C)C | i | i | i | i | i
COc1ccc(CNC(=O)C2CCC(CNS(=O)(=O)c3ccc(C)cc3)CC2)cc1 (stereo not drawn) | i | i | i | i | i
CCOC(=O)c1sc(=S)n(-c2ccccc2Cl)c1SC | i | 10 | -8.8 | i | i
CC1(C)Cc2c(cnn2-c2ccccc2)C(NC(=O)c2ccc[n+]([O-])c2)C1 (stereo not drawn) | i | i | i | i | i
O=C1CC(c2ccc(Cl)c([N+](=O)[O-])c2)c2ccc3ccccc3c2N1 (stereo not drawn) | i | i | i | -7.55 | i
COc1ccc(N2CCN(S(=O)(=O)c3c(C(=O)N4CCOCC4)c(C)n(C)c3C)CC2)cc1 | i | i | i | i | i
COc1ccc(CCC(=O)N(C)CC(=O)Nc2ccc(N3CCOCC3)cc2)cc1 | i | 11 | i | i | i
CCN(CC)c1nc(SCCOC(=O)Nc2ccccc2)nc(N(CC)CC)n1 | i | i | -8.8 | i | i
CCCc1cc(=O)[nH]c(SCC(=O)Nc2nc(-c3ccccc3)cs2)n1 | i | i | i | i | i
COc1ccccc1N(C)S(=O)(=O)c1ccc(C(=O)OCC(=O)NCCC2=CCCCC2)cc1 | i | i | i | i | i
CCCCN(CC)S(=O)(=O)c1ccc(C(=O)Nc2nnc(-c3cccs3)o2)cc1 | i | i | i | i | 33
